Experimental data: ChEMBL document CHEMBL4433218, “Behind the Mirror: Chirality Tunes the Reactivity and Cytotoxicity of Chloropiperidines as Potential Anticancer Agents” (ACS Med Chem Lett, 2019)
Active and inactive are the calls of the source. The rule behind the calls is not given here.

Key:
DNA [1] = assay: Induction of Escherichia coli pBR322 DNA cleavage in BPE buffer at 5 to 50 uM incubated for 2 hrs by electrophoresis method; format: nucleic-acid assay
Method in brief: (§1)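 Supercoiled pBR322 plasmid (120 ng) incubated with compound at 5 and 50 μM in BPE buffer, 37 °C. Dilutions freshly made in water from 10 mM DMSO stock and added to DNA immediately. Supercoiled, open circular and linear forms resolved on 1% agarose in TAE and stained with GelRed.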

DNA [2] = assay: Induction of Escherichia coli pBR322 DNA cleavage in BPE buffer at 5 to 50 uM incubated for 18 hrs by electrophoresis method; format: nucleic-acid assay; method in brief: as §1
HCT-15 = assay: Cytotoxicity against human HCT15 cells assessed as reduction in cell viability incubated for 72 hrs by MTT assay; format: functional, cell-based; settings: HCT-15, 72 h
Method in brief: (§2)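 Cell lines kept in log phase at 37 °C, 5% CO2 in RPMI-1640 with 10% fetal calf serum, penicillin 50 units/mL, streptomycin 50 μg/mL, 2 mM L-glutamine. Compounds dissolved in DMSO and added to medium at 0.5% final solvent. Treatment 72 h. Viability read by MTT. IC50 calculated.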

2008 = assay: Cytotoxicity against human 2008 cells assessed as reduction in cell viability incubated for 72 hrs by MTT assay; format: functional, cell-based; settings: Homo sapiens, 2008, 72 h; method in brief: as §2
BXPC-3 = assay: Cytotoxicity against human BxPC3 cells assessed as reduction in cell viability incubated for 72 hrs by MTT assay; format: functional, cell-based; settings: BXPC-3, 72 h; method in brief: as §2
[3] = Stability in pH 7.4 PBS buffer incubated for 1 hr by UPLC-MS analysis; format: physicochemical; settings: pH 7.4, 1 h
[4] = Permeability across PVDF membrane in PBS buffer of pH 7.4 at 500 uM incubated for 1 hr by UPLC-MS based PAMPA assay; format: ADME; settings: pH 7.4, 1 h
Method in brief: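 Donor: 500 μM compound in PBS pH 7.4, made from 10 mM DMSO stock. Acceptor: PBS with 5% DMSO. Filter coated with 1% L-α-phosphatidylcholine in n-dodecane. 1 h at room temperature. Initial, donor and acceptor samples quantified by UPLC-MS (C18, 0.1% formic acid water/acetonitrile gradient) against 20 μM caffeine internal standard. Membrane fraction taken by difference. Unreacted and reacted species summed.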

[5] = molecular target: DNA topoisomerase 2-alpha (Homo sapiens) (UniProt P11388); assay: Inhibition of human DNA topoisomerase-2alpha mediated decatenation using kinetoplast DNA as substrate at 5 to 50 uM incubated for 2 to 18 hrs
DNA topoisomerase 2-alpha (Homo sapiens), sequence (P11388 whole entry): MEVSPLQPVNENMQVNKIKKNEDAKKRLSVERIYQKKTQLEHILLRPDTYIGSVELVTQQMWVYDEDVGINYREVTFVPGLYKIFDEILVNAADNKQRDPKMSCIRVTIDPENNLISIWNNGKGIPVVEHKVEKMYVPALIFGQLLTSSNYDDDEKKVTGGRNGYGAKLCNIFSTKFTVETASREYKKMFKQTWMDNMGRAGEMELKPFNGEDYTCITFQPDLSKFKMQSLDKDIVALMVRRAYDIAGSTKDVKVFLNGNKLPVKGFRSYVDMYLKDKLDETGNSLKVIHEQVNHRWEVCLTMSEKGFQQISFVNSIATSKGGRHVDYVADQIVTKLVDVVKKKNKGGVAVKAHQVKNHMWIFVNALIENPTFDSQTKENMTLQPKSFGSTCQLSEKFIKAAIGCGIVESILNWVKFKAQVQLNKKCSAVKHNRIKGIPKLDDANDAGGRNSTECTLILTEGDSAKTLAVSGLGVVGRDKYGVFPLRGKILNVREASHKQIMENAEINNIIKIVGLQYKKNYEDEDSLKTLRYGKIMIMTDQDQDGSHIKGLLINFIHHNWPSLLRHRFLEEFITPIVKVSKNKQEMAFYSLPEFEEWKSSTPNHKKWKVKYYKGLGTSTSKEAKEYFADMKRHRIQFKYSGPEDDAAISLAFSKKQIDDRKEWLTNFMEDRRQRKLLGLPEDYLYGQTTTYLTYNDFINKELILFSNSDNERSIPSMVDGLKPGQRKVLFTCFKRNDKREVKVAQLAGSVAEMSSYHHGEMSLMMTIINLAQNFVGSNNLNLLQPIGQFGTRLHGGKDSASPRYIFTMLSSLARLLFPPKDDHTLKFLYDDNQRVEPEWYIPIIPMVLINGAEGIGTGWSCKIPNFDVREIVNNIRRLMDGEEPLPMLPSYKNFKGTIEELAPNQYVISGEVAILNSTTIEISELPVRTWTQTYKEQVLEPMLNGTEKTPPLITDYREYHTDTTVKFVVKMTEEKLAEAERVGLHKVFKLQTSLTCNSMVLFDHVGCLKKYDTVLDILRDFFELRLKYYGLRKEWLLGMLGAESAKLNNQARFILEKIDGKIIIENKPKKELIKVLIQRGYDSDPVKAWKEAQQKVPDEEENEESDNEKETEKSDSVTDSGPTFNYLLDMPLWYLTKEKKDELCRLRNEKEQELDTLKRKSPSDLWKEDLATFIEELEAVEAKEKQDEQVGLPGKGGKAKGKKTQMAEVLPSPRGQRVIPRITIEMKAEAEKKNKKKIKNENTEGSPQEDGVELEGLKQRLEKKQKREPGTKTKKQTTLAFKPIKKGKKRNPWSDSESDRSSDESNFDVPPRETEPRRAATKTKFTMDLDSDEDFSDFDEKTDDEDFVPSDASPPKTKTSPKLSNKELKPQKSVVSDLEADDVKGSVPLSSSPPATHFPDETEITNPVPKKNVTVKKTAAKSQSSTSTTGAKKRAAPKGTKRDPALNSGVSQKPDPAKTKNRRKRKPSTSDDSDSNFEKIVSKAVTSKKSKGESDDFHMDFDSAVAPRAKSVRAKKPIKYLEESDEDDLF
Method in brief: (§3)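 Human topoisomerase IIα decatenation of kinetoplast DNA, run with a commercial kit. Substrate DNA incubated with compound at 37 °C for 2 and 18 h.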

[6] = molecular target: DNA topoisomerase 2-alpha (Homo sapiens) (UniProt P11388); assay: Inhibition of human DNA topoisomerase-2alpha mediated decatenation using kinetoplast DNA as substrate at 50 uM incubated for 18 hrs; method in brief: as §3
[7] = Induction of dsDNA (unknown origin) alkylation in BPE buffer at 50 uM incubated for 2 hrs by ESI-MS analysis
Method in brief: (§4)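 Duplex oligodeoxynucleotide at 2 μM final, incubated with compound at 50 μM final in BPE buffer, 37 °C. Compound diluted in water from 10 mM DMSO stock just before use. Analysed by direct-infusion ESI-MS on an Orbitrap in 150 mM ammonium acetate. Adducts and abasic species assigned by mass, 6− charge state.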

[8] = Induction of dsDNA (unknown origin) alkylation in BPE buffer at 50 uM incubated for 18 hrs by ESI-MS analysis; method in brief: as §4

| SMILES | Activity (DNA [1]) | Activity (DNA [2]) | IC50 (HCT-15) [nM] | IC50 2008 [nM] | IC50 (BXPC-3) [nM] | Stability [3] | permeability [4] | inhibition [5] | inhibition [6] | Activity [7] | Activity [8] |
| --- | --- | --- | --- | --- | --- | --- | --- | --- | --- | --- | --- |
| CCCCN1CCC[C@H](Cl)C1 | inactive | Active | 181 | 102 | 7 | Stable | Permeable | inactive |  |  |  |
| CCCCN1CCC[C@@H](Cl)C1 | inactive | Active | 5640 | 4600 | 274 | Stable | Permeable | inactive |  |  |  |
| CC1(C)CC(Cl)CN(Cc2ccccc2)C1 (racemic) | inactive | Active | 300 | 107 | 6 | Stable | Impermeable |  | Active |  |  |
| CCCCN1CCCC(Cl)C1 (racemic) | inactive | Active | 474 | 329 | 57 | Stable |  |  |  | inactive | Active |
| CCCCN1CC(Cl)CC(C)(C)C1 (racemic) | inactive | Active | 254 | 174 | 24 | Stable | Impermeable |  | Active | Active | Active |
| O=C(O)CCCc1ccc(N(CCCl)CCCl)cc1 [CHLORAMBUCIL] | inactive | Active | 49700 | 12500 | 75300 |  |  |  |  |  |  |
